# How the values were obtained:
# Mus musculus [1] = experiment: In vivo anticonvulsant activity determined as potency that blocked clonic seizures induced in DBA/2 mice by audiogenic stimuli; assay type: functional
# Mus musculus [2] = experiment: In vivo anticonvulsant activity determined as potency that blocked tonic seizures induced by audiogenic stimuli in DBA/2 mice after pretreatment with D-serine; assay type: functional
# Method in brief: (§1)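 DBA/2 mice pretreated with D-serine (300 nmol/mouse, icv) 30 min […], then tested for audiogenic seizures (110 dB sound, clonic/tonic phases scored).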
# Mus musculus [3] = experiment: In vivo anticonvulsant activity determined as potency that blocked NMDA-induced tonic seizures induced in DBA/2 mice; assay type: functional
# Mus musculus [4] = experiment: In vivo anticonvulsant activity determined as potency that blocked tonic seizures induced in DBA/2 mice by audiogenic stimuli; assay type: functional
# Mus musculus [5] = experiment: In vivo anticonvulsant activity determined as potency that blocked NMDA-induced clonic seizures induced in DBA/2 mice; assay type: functional
# Mus musculus [6] = experiment: In vivo anticonvulsant activity determined as potency that blocked clonic seizures induced by audiogenic stimuli in DBA/2 mice after pretreatment with D-serine; assay type: functional; method in brief: as §1
# Mus musculus [7] = experiment: In vivo anticonvulsant activity determined as ip dose that blocked clonic seizures induced in DBA/2 mice by audiogenic stimuli; assay type: functional
# Method in brief: (§2)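 Male DBA/2 mice (6–12 g, 22–26 days old) given drug or vehicle ip (DMSO, pH 7.3–7.7 with phosphate buffer). After 45 min, a 110 dB sound for 60 s or until clonus; seizures scored (wild running, clonic, tonic, respiratory arrest).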
# Mus musculus [8] = experiment: In vivo anticonvulsant activity determined as ip dose that blocked NMDA-induced clonic seizures induced in DBA/2 mice; assay type: functional
# Mus musculus [9] = experiment: In vivo anticonvulsant activity determined as ip dose that blocked tonic seizures induced by audiogenic stimuli in DBA/2 mice after pretreatment with D-serine; assay type: functional; method in brief: as §1
# Mus musculus [10] = experiment: In vivo anticonvulsant activity determined as ip dose that blocked clonic seizures induced by audiogenic stimuli in DBA/2 mice after pretreatment with D-serine; assay type: functional; method in brief: as §1
# Mus musculus [11] = experiment: In vivo anticonvulsant activity determined as ip dose that blocked 3,5-DHPG induced clonic seizures induced in DBA/2 mice; assay type: functional
# Method in brief: (§3)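 DBA/2 mice (n = 10 per group) given agent ip at 10–100 μmol/kg 15 min before icv DHPG (1.5 μmol); seizure-related activity observed for 90 min.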
# Glutamate NMDA receptor = experiment: In vitro binding affinity for rat cortical membrane N-methyl-D-aspartate glutamate receptor determined using [3H]CPP as radioligand
# Mus musculus [12] = experiment: In vivo anticonvulsant activity determined as ip dose that blocked 3,5-DHPG induced tonic seizures induced in DBA/2 mice after; assay type: functional; method in brief: as §3
# Mus musculus [13] = experiment: In vivo anticonvulsant activity determined as ip dose that blocked tonic seizures induced in DBA/2 mice by audiogenic stimuli; assay type: functional; method in brief: as §2
# Mus musculus [14] = experiment: In vivo anticonvulsant activity determined as ip dose that blocked NMDA-induced tonic seizures induced in DBA/2 mice after ip administration; assay type: functional
# Mus musculus [15] = experiment: In vivo anticonvulsant activity determined as icv dose that blocked tonic seizures induced by audiogenic stimuli in DBA/2 mice after pretreatment with D-serine; assay type: functional; conditions: central
# Mus musculus [16] = experiment: In vivo anticonvulsant activity determined as icv dose that blocked NMDA-induced tonic seizures induced in DBA/2 mice after ip administration; assay type: functional
# Method in brief: (§4)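 DBA/2 mice, n = 10 per group, were dosed with drug in DMSO buffered to pH 7.3–7.7, then given icv NMDA: 18.7 nmol/mouse for tonic extension or 1.9 nmol/mouse for clonic seizures. ED50 by Litchfield–Wilcoxon, 95% confidence limits.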
# Mus musculus [17] = experiment: In vivo anticonvulsant activity determined as icv dose that blocked NMDA-induced clonic seizures induced in DBA/2 mice; assay type: functional; conditions: central; method in brief: as §4
# Mus musculus [18] = experiment: In vivo anticonvulsant activity determined as icv dose that blocked clonic seizures induced by audiogenic stimuli in DBA/2 mice after pretreatment with D-serine; assay type: functional; conditions: central
# Mus musculus [19] = experiment: In vivo anticonvulsant activity determined as icv dose that blocked clonic seizures induced in DBA/2 mice by audiogenic stimuli; assay type: functional; conditions: central
# Method in brief: (§5)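 Male DBA/2 mice (6–12 g, 22–26 days old) received icv drug or vehicle (10 μL, 1 mm anterior to bregma, 1 mm lateral, 3 mm depth) under light ether anaesthesia. Drug was dissolved in DMSO, pH 7.3–7.7 with phosphate buffer. 45 min later, 110 dB bell for 60 s; wild running, clonus, tonic extension scored.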
# Mus musculus [20] = experiment: In vivo anticonvulsant activity determined as icv dose that blocked 3,5-DHPG induced tonic seizures induced in DBA/2 mice after; assay type: functional; conditions: central
# Mus musculus [21] = experiment: In vivo anticonvulsant activity determined as icv dose that blocked tonic seizures induced in DBA/2 mice by audiogenic stimuli; assay type: functional; conditions: central; method in brief: as §5
# Mus musculus [22] = experiment: In vivo anticonvulsant activity determined as icv dose that blocked 3,5-DHPG induced clonic seizures induced in DBA/2 mice; assay type: functional; conditions: central
# Rattus norvegicus [23] = species: Rattus norvegicus; experiment: Agonist activity tested in rat cortical slice model; assay type: functional
# Method in brief: (§6)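 Rat cortical slice model; compounds tested up to 1000 μM both as agonists and as antagonists. Antagonism measured against responses to NMDA (10 μM), AMPA (5 μM) or KA (5 μM), agonist applied for a further 90 s.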
# [24] = target: T1, Metabotropic glutamate receptor 4 (Rattus norvegicus, UniProt P31423); experiment: Activity tested at cloned rat Metabotropic glutamate receptor 4 expressed in Chinese Hamster Ovary (CHO) cells; assay type: functional, cell-based
# Method in brief: (§7)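 Cloned rat mGluR1α, mGluR2, mGluR4a or mGluR5a stably expressed in CHO cell lines; cells maintained and tested by a previously described procedure.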
# Rattus norvegicus [25] = species: Rattus norvegicus; experiment: Percent inhibition of the response induced by 5 uM of AMPA at a concentration of 1 mM in rat; assay type: functional
# [26] = target: Glutamate receptor ionotropic, kainate; experiment: In vitro binding affinity for rat cortical membrane KA receptor determined using [3H]KA as radioligand
# Rattus norvegicus [27] = species: Rattus norvegicus; experiment: Antagonist activity against responses induced by 10 uM NMDA tested in rat cortical slice model; assay type: functional
# Method in brief: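 Rat cortical slices; antagonism of responses induced by 10 μM NMDA, agonist applied for a further 90 s; IC50 derived.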
# [28] = target: T2, Glutamate receptor ionotropic, AMPA (Rattus norvegicus, UniProt P19490+P19491+P19492+P19493); experiment: In vitro binding affinity for rat cortical membrane Ionotropic glutamate receptor AMPA determined using [3H]AMPA as radioligand
# [29] = target: T1, Metabotropic glutamate receptor 4; experiment: Inhibitory constant against cloned rat Metabotropic glutamate receptor 4 expressed in Chinese Hamster Ovary (CHO) cells; assay type: cell-based; method in brief: as §7
# [30] = target: Metabotropic glutamate receptor 1 (Rattus norvegicus, UniProt P23385); experiment: Inhibitory constant against cloned rat Metabotropic glutamate receptor 1 expressed in Chinese Hamster Ovary (CHO) cells; assay type: cell-based; method in brief: as §7
# [31] = target: Metabotropic glutamate receptor 2 (Rattus norvegicus) (UniProt P31421); experiment: Activity tested at cloned rat mGluR2 receptor expressed in Chinese Hamster Ovary (CHO) cells at 1 mM concentration; assay type: functional, cell-based
# Method in brief: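 Cloned rat mGluR2 in CHO cells; test compound at 1 mM, also checked for inhibition of the response to 30 μM Glu.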
# [32] = target: T3, Metabotropic glutamate receptor 5 (Rattus norvegicus, UniProt P31424); experiment: Inhibitory constant against cloned rat Metabotropic glutamate receptor 5 expressed in Chinese Hamster Ovary (CHO) cells; assay type: cell-based; method in brief: as §7
# [33] = target: Metabotropic glutamate receptor 2 (Rattus norvegicus, UniProt P31421); experiment: Activity tested at cloned rat mGluR2 receptor expressed in Chinese Hamster Ovary (CHO) cells; assay type: functional, cell-based
# Method in brief: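 Rat mGluR2 stably expressed in CHO cells, with cells maintained and tested as described in an earlier report. Agonism was assessed directly. Antagonism was assessed against a response to 30 μM Glu, with test compound at 1 mM.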
# [34] = target: T3, Metabotropic glutamate receptor 5; experiment: Activity tested at cloned rat Metabotropic glutamate receptor 5 expressed in Chinese Hamster Ovary (CHO) cells; assay type: functional, cell-based
# Method in brief: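 Rat mGluR5a splice variant expressed in a CHO cell line. Compounds were tested for agonist and antagonist action at this receptor.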
# [35] = target: T2, Glutamate receptor ionotropic, AMPA; experiment: Binding affinity of compound was determined against Ionotropic glutamate receptor AMPA receptor, using radioligand [3H]- AMPA; assay type: protein-complex assay
# Mus musculus [36] = experiment: In vivo anticonvulsant activity determined as ip dose that blocked 3,5-DHPG induced tonic seizures induced in DBA/2 mice; assay type: functional; method in brief: as §3
# Rattus norvegicus [37] = species: Rattus norvegicus; experiment: Antagonist activity tested in rat cortical slice model; assay type: functional; method in brief: as §6
# Mus musculus [38] = experiment: In vivo anticonvulsant activity determined as ip dose that blocked NMDA-induced tonic seizures induced in DBA/2 mice; assay type: functional
# T1 sequence (P31423 whole entry): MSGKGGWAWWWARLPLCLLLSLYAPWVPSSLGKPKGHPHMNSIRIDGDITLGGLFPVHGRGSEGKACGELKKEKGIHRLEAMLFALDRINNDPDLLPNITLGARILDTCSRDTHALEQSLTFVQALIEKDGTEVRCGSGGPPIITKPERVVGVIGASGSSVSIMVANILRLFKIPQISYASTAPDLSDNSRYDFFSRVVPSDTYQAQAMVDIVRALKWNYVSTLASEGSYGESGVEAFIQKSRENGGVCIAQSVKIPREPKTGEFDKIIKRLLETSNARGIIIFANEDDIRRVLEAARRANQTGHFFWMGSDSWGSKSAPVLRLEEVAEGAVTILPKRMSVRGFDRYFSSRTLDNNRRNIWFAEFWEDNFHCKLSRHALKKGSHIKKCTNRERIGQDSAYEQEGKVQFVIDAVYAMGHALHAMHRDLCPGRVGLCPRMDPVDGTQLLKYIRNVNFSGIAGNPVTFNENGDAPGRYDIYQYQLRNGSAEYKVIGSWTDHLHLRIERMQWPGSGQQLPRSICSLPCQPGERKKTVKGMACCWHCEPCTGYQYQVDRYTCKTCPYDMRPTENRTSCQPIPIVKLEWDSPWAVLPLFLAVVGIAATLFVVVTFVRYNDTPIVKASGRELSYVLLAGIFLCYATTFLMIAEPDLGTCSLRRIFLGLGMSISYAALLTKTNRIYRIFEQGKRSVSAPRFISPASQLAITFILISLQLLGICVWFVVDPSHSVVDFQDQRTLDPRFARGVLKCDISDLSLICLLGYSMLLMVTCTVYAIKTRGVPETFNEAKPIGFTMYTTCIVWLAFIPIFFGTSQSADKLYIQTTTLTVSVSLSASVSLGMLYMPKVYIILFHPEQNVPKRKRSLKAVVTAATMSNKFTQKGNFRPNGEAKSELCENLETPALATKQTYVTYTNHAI
# T3 sequence (P31424 whole entry): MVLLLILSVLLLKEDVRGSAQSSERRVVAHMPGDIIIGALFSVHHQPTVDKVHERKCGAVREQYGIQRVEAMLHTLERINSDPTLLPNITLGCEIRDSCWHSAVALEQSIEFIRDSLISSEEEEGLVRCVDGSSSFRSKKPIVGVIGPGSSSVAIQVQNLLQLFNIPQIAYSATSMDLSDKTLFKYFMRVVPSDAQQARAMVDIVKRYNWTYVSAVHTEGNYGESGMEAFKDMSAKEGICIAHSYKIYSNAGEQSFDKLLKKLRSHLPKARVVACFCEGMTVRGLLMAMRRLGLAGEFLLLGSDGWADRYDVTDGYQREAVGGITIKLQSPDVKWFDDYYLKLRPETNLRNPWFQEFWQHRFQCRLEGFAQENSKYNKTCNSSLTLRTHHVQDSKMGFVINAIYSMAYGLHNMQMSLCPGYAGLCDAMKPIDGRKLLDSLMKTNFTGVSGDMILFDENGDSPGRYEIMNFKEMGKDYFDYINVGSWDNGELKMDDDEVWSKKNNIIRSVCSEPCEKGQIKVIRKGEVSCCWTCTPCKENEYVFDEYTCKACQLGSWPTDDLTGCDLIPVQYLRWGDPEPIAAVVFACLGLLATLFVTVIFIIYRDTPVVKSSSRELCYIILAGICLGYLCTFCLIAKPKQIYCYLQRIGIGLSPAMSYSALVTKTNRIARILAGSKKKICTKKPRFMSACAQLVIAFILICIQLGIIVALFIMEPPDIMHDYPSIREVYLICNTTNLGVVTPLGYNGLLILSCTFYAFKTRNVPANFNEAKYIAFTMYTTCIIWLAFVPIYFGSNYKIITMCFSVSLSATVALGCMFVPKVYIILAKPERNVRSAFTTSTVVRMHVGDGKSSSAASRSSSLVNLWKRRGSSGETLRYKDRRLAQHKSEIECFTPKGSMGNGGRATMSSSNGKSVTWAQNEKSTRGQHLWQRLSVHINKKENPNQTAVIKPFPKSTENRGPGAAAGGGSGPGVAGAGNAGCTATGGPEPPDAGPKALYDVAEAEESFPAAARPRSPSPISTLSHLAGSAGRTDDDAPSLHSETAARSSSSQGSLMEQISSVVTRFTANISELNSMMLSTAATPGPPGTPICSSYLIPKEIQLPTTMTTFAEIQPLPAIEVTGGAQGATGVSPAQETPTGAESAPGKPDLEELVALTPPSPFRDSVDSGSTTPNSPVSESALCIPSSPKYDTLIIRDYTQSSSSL
# Sequence of Metabotropic glutamate receptor 1 (P23385 whole entry): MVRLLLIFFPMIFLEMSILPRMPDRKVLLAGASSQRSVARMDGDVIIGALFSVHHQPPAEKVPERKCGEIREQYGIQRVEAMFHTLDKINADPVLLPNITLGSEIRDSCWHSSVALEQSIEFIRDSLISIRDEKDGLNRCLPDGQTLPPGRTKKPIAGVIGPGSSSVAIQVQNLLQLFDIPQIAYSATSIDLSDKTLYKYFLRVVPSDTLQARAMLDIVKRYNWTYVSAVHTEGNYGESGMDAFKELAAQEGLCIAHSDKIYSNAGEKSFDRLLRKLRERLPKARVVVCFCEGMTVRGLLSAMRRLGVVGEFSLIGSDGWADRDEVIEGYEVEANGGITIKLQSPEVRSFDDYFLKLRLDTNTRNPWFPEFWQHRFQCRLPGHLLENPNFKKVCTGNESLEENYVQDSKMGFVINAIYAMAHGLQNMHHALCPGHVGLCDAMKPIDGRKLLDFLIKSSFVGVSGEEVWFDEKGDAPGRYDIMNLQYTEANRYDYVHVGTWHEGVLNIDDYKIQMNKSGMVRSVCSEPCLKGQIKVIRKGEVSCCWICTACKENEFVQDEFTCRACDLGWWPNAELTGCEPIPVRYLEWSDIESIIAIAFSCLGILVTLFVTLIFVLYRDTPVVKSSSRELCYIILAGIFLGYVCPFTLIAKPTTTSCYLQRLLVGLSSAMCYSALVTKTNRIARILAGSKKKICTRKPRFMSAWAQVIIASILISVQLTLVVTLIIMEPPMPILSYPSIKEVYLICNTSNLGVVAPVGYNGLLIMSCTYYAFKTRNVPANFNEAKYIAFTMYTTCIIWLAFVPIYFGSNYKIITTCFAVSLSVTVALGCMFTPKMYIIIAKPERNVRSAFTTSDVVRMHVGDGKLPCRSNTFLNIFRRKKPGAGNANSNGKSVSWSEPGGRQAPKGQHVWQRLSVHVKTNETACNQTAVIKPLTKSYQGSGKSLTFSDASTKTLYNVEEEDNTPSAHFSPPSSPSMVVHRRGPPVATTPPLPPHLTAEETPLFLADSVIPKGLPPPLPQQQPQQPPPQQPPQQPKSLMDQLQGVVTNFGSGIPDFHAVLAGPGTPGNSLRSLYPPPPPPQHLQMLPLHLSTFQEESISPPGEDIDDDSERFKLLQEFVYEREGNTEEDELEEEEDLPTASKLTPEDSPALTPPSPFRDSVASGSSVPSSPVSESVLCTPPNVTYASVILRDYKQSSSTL
# Sequence of Metabotropic glutamate receptor 2 (P31421 whole entry): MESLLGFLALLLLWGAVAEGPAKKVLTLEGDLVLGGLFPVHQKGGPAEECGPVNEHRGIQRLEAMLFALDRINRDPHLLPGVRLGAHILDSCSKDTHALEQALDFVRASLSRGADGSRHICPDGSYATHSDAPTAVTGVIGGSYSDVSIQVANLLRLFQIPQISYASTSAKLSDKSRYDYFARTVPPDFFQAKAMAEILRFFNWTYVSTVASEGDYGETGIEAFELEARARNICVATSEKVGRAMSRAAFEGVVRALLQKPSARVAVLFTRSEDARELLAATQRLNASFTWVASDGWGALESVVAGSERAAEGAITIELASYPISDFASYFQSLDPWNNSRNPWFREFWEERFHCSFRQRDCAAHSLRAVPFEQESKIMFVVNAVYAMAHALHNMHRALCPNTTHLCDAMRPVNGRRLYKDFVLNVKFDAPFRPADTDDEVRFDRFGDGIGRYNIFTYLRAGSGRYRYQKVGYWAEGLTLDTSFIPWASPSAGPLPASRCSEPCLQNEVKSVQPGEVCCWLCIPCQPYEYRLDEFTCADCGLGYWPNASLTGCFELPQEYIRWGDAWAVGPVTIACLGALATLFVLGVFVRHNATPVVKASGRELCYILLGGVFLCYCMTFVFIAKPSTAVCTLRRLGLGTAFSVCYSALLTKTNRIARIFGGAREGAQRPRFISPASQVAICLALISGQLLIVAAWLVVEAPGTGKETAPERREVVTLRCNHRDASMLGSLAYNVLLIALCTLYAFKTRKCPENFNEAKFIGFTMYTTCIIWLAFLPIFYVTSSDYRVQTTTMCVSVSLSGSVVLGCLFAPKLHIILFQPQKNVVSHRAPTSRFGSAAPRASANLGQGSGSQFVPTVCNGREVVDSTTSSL
# Sequence of Metabotropic glutamate receptor 2 (Rattus norvegicus) (P31421 19-872 limits assumed): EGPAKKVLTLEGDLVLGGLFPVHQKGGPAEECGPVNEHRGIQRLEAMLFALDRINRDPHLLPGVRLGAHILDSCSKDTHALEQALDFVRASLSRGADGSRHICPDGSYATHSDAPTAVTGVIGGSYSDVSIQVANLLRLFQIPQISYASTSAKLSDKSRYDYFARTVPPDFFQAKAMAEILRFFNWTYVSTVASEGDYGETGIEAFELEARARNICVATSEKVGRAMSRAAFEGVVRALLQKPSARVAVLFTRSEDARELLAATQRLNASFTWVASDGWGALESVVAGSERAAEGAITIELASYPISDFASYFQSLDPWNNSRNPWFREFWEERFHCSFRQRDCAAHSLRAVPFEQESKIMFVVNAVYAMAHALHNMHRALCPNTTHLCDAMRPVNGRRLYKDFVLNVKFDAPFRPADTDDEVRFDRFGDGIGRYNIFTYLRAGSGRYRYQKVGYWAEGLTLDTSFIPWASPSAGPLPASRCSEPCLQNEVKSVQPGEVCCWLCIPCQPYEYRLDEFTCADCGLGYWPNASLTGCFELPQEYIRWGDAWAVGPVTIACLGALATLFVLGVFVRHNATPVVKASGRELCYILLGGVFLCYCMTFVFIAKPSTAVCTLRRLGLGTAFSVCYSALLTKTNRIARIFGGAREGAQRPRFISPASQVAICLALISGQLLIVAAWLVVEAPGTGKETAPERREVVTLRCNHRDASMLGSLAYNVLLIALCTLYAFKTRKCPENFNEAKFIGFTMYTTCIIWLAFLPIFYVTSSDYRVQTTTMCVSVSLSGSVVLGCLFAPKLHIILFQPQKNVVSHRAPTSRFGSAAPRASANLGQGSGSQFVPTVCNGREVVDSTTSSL
smiles,measurement,setting,value
O=C1NC(=O)C(c2ccccc2)(c2ccccc2)N1 [PHENYTOIN],ED50,Mus musculus [1],9.1 µmol/kg
same,ED50,Mus musculus [2],8.7 µmol/kg
same,ED50,Mus musculus [3],2.2 µmol/kg
same,ED50,Mus musculus [4],7.3 µmol/kg
same,ED50,Mus musculus [5],31 µmol/kg
same,ED50,Mus musculus [6],11 µmol/kg
O=C(O)[C@H]1CN(C/C=C/P(=O)(O)O)CCN1 [MIDAFOTEL],ED50,Mus musculus [7],1.8 µmol/kg
same,ED50,Mus musculus [8],17 µmol/kg
same,ED50,Mus musculus [9],1.2 µmol/kg
same,ED50,Mus musculus [10],2.5 µmol/kg
same,ED50,Mus musculus [11],8.6 µmol/kg
same,IC50,Glutamate NMDA receptor,0.04 µM
same,ED50,Mus musculus [12],6.8 µmol/kg
same,ED50,Mus musculus [13],0.79 µmol/kg
same,ED50,Mus musculus [14],11 µmol/kg
CCCC(CCC)C(=O)O [VALPROIC ACID],ED50,Mus musculus [1],258 µmol/kg
same,ED50,Mus musculus [2],205 µmol/kg
same,ED50,Mus musculus [3],498 µmol/kg
same,ED50,Mus musculus [4],187 µmol/kg
same,ED50,Mus musculus [5],878 µmol/kg
same,ED50,Mus musculus [6],275 µmol/kg
O=C(O)c1cc(O)c2c(Cl)cc(Cl)cc2n1,ED50,Mus musculus [15],8.5 µmol/kg
same,ED50,Mus musculus [16],22 µmol/kg
same,ED50,Mus musculus [17],26 µmol/kg
same,ED50,Mus musculus [18],12 µmol/kg
same,ED50,Mus musculus [19],2.4 µmol/kg
same,ED50,Mus musculus [20],11 µmol/kg
same,ED50,Mus musculus [21],2.2 µmol/kg
same,ED50,Mus musculus [22],14 µmol/kg
N[C@@]1(C(=O)O)C[C@@H]2ON=C(C(=O)O)[C@@H]2C1 (racemic),ED50,Mus musculus [7],28 µmol/kg
same,EC50,Rattus norvegicus [23],> 1000 µM
same,EC50,[24],> 1000 µM
same,Inhibition,Rattus norvegicus [25],32%
same,ED50,Mus musculus [8],54 µmol/kg
same,ED50,Mus musculus [9],27 µmol/kg
same,IC50,[26],> 100 µM
same,ED50,Mus musculus [10],33 µmol/kg
same,ED50,Mus musculus [11],70 µmol/kg
same,IC50,Glutamate NMDA receptor,0.49 µM
same,IC50,Rattus norvegicus [27],14 µM
same,IC50,[28],> 100 µM
same,ED50,Mus musculus [12],45 µmol/kg
same,ED50,Mus musculus [13],22 µmol/kg
same,Ki,[29],> 1000 µM
same,Ki,[30],94 µM
same,Activation,[31],36%
same,Ki,[32],640 µM
same,ED50,Mus musculus [14],39 µmol/kg
N[C@H](CCCP(=O)(O)O)C(=O)O,IC50,Glutamate NMDA receptor,0.88 µM
N[C@@H](CCCP(=O)(O)O)C(=O)O,IC50,Glutamate NMDA receptor,29 µM
CC(C)OC(=O)Nc1cccc(Cl)c1 [CHLORPROPHAM],ED50,Mus musculus [15],2.8 µmol/kg
same,ED50,Mus musculus [16],22 µmol/kg
same,ED50,Mus musculus [17],41 µmol/kg
same,ED50,Mus musculus [18],5.2 µmol/kg
same,ED50,Mus musculus [19],5.6 µmol/kg
same,ED50,Mus musculus [20],6.9 µmol/kg
same,ED50,Mus musculus [21],2.6 µmol/kg
same,ED50,Mus musculus [22],8.7 µmol/kg
NC(=O)OCC(COC(N)=O)c1ccccc1 [FELBAMATE],ED50,Mus musculus [1],204 µmol/kg
same,ED50,Mus musculus [2],328 µmol/kg
same,ED50,Mus musculus [3],51 µmol/kg
same,ED50,Mus musculus [4],97 µmol/kg
same,ED50,Mus musculus [5],122 µmol/kg
same,ED50,Mus musculus [6],674 µmol/kg
N[C@@]1(C(=O)O)CC[C@@H](C(=O)O)C1 (racemic),EC50,[24],800 µM
same,EC50,[33],2 µM
same,EC50,[34],23 µM
N[C@]1(C(=O)O)C[C@@H]2ON=C(C(=O)O)[C@@H]2C1 (racemic),ED50,Mus musculus [7],42 µmol/kg
same,EC50,Rattus norvegicus [23],> 1000 µM
same,EC50,[24],> 1000 µM
same,IC50,[35],> 100 µM
same,ED50,Mus musculus [36],84 µmol/kg
same,ED50,Mus musculus [9],24 µmol/kg
same,IC50,[26],> 100 µM
same,ED50,Mus musculus [10],41 µmol/kg
same,EC50,[33],16 µM
same,IC50,Glutamate NMDA receptor,> 100 µM
same,IC50,Rattus norvegicus [37],> 1000 µM
same,ED50,Mus musculus [38],91 µmol/kg
same,ED50,Mus musculus [13],25 µmol/kg
same,Ki,[29],> 1000 µM
same,Ki,[30],27 µM
same,Ki,[32],440 µM

# Source: ChEMBL document CHEMBL1144895, “Synthesis and anticonvulsant activity of novel bicyclic acidic amino acids” (J Med Chem, 2003)
